Test results taken from ChEMBL document CHEMBL4020721 (Eur J Med Chem, 2017).

Experiments:
[1] = Drug recovery in monkey liver microsomes at 1 uM measured after 30 mins by LC-MS/MS analysis
[2] = Intrinsic clearance in human liver microsomes assessed per mg protein at 1 uM preincubated for 5 mins followed by NADPH addition measured after 5 to 30 mins by LC-MS/MS analysis; format: ADME, microsome; conditions: read-out: CLH
In short: (§1)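 Microsomes (0.5 mg/ml) with 1 µM compound were preincubated 5 min at 37°C in 100 mM phosphate buffer pH 7.4, then started with 1 mM NADPH. Samples were taken at 0, 5, 10 and 30 min, quenched with acetonitrile/tinidazole and run by LC-MS/MS. CLint = k / microsomal protein concentration. Midazolam was the positive control.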

CYP2C19 [3] = target: T1, CYP2C19 (Homo sapiens, UniProt P33261); test: (§2) Reversible inhibition of CYP2C19 in human liver microsomes at 10 uM after 20 mins in presence of NADPH by LC-MS/MS analysis; format: ADME; conditions: liver microsomes
CYP1A2 [4] = target: T2, CYP1A2 (Homo sapiens, UniProt P05177); test: Reversible inhibition of CYP1A2 in human liver microsomes at 10 uM after 20 mins in presence of NADPH by LC-MS/MS analysis; format: ADME
T2 sequence (P05177 whole entry): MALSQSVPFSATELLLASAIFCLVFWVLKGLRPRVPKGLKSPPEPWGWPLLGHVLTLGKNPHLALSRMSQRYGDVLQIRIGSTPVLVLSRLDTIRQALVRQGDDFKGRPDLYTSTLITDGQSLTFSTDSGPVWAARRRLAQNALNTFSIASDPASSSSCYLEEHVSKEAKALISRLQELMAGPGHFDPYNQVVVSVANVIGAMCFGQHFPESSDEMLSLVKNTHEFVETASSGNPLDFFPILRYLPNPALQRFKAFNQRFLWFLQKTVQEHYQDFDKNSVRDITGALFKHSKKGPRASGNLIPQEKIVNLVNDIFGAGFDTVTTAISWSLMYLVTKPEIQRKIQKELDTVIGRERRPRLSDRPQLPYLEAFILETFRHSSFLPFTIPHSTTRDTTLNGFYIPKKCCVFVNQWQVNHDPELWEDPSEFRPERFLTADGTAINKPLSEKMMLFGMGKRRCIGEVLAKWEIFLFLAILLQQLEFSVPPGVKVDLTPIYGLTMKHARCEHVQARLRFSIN

[5] = Intrinsic clearance in monkey liver microsomes assessed per mg protein at 1 uM preincubated for 5 mins followed by NADPH addition measured after 5 to 30 mins by LC-MS/MS analysis; conditions: liver microsomes; read-out: CLH
Cytochrome P450 3A4 [6] = target: T3, Cytochrome P450 3A4 (Homo sapiens, UniProt P08684); test: (§3) Time dependent irreversible inhibition of CYP3A4 in human liver microsomes at 10 uM preincubated with compound followed by NADPH addition by LC-MS/MS analysis; format: ADME; conditions: microsomes, 10 µM
In short: (§4)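 HLM (0.2 mg/ml) with 10 µM compound were preincubated 0, 5, 10 or 20 min at 37°C with 1 mM NADPH or PBS. Substrate cocktail (halved concentrations) plus NADPH was then added for 10 min. Metabolites were measured by LC-MS/MS. Kobs is the slope of relative activity versus preincubation time.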

[7] = Intrinsic clearance in rat liver microsomes assessed per mg protein at 1 uM preincubated for 5 mins followed by NADPH addition measured after 5 to 30 mins by LC-MS/MS analysis; format: ADME, microsome; conditions: read-out: CLH
In short: as §1

[8] = (§5) Drug recovery in human liver microsomes at 1 uM measured after 30 mins by LC-MS/MS analysis; format: ADME, microsome; conditions: liver microsomes, read-out: Drug recovery
In short: (§6)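 Liver microsomes (0.5 mg/ml) were incubated with 1 µM compound at 37°C in 100 mM phosphate buffer pH 7.4 without NADPH for 30 min. Reactions were quenched with acetonitrile/tinidazole internal standard and analysed by LC-MS/MS. Recovery (%) was taken from the compound/internal standard peak area ratio.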

SNU-5 = test: Growth inhibition of human SNU5 cells after 72 hrs by CCK-8 assay; format: functional, cell-based
CYP2D6 [9] = target: T4, CYP2D6 (Homo sapiens, UniProt P10635); test: (§7) Reversible inhibition of CYP2D6 in human liver microsomes at 10 uM after 20 mins in presence of NADPH by LC-MS/MS analysis; format: ADME; conditions: liver microsomes
CYP2C9 [10] = target: T5, CYP2C9 (Homo sapiens, UniProt P11712); test: (§8) Reversible inhibition of CYP2C9 in human liver microsomes at 10 uM after 20 mins by in presence of NADPH LC-MS/MS analysis; format: ADME; conditions: liver microsomes
NCI-H1993 = test: Growth inhibition of human NCI-H1993 cells after 72 hrs by CCK-8 assay; format: functional, cell-based
[11] = Drug recovery in rat liver microsomes at 1 uM measured after 30 mins by LC-MS/MS analysis; format: ADME, microsome; conditions: liver microsomes, read-out: Drug recovery
CYP3A4 [12] = target: T6, CYP3A4 (Homo sapiens, UniProt P08684); test: (§9) Reversible inhibition of CYP3A4 in human liver microsomes at 10 uM after 20 mins in presence of NADPH by LC-MS/MS analysis; format: ADME; conditions: liver microsomes
Liver = test: as §5; format: ADME, microsome; conditions: microsomes, 0.5 h, 1 µM
In short: as §6

Cytochrome P450 2C19 = Cytochrome P450 2C19 (Homo sapiens, UniProt P33261); test: as §2; format: ADME; conditions: microsomes, 20 min, 10 µM
CYP3A4 [13] = target: T6, CYP3A4; test: as §3; format: ADME; conditions: liver microsomes
In short: as §4

Cytochrome P450 2D6 = Cytochrome P450 2D6 (Homo sapiens, UniProt P10635); test: as §7; format: ADME; conditions: microsomes, 20 min, 10 µM
Cytochrome P450 2C9 = Cytochrome P450 2C9 (Homo sapiens, UniProt P11712); test: as §8; format: ADME; conditions: microsomes, 20 min, 10 µM
CYP1A2 [14] = target: T2, CYP1A2; test: Time dependent irreversible inhibition of CYP1A2 in human liver microsomes at 10 uM preincubated with compound followed by NADPH addition by LC-MS/MS analysis; format: ADME; conditions: liver microsomes
In short: as §4

CYP2C9 [15] = target: T5, CYP2C9; test: Time dependent irreversible inhibition of CYP2C9 in human liver microsomes at 10 uM preincubated with compound followed by NADPH addition by LC-MS/MS analysis; format: ADME; conditions: liver microsomes
In short: as §4

CYP2C19 [16] = target: T1, CYP2C19; test: Time dependent irreversible inhibition of CYP2C19 in human liver microsomes at 10 uM preincubated with compound followed by NADPH addition by LC-MS/MS analysis; format: ADME
In short: as §4

CYP2D6 [17] = target: T4, CYP2D6; test: Time dependent irreversible inhibition of CYP2D6 in human liver microsomes at 10 uM preincubated with compound followed by NADPH addition by LC-MS/MS analysis; format: ADME; conditions: liver microsomes
In short: as §4

Cytochrome P450 3A4 [18] = target: T3, Cytochrome P450 3A4; test: as §9; format: ADME; conditions: microsomes, 20 min, 10 µM
[19] = target: Hepatocyte growth factor receptor (Homo sapiens, UniProt P08581); test: Inhibition of c-MET (unknown origin) using TK substrate-biotin peptide as substrate preincubated for 5 to 10 mins followed by ATP addition measured after 30 mins by HTRF assay
Rattus norvegicus = test: Oral bioavailability in Sprague-Dawley rat plasma at 6 mg/kg by UPLC-MS/MS analysis; format: ADME, organism-based; conditions: in vivo
In short: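 Male Sprague-Dawley rats (180-220 g) were fasted overnight with free access to water. Dosing was intravenous (n=2) or oral at 6 mg/kg (n=3). Heparinized blood was drawn from 0 to 1440 min. Plasma was frozen at -20°C, then precipitated with acetonitrile containing internal standard, centrifuged and analysed by UPLC-MS/MS.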

T1 sequence (P33261 whole entry): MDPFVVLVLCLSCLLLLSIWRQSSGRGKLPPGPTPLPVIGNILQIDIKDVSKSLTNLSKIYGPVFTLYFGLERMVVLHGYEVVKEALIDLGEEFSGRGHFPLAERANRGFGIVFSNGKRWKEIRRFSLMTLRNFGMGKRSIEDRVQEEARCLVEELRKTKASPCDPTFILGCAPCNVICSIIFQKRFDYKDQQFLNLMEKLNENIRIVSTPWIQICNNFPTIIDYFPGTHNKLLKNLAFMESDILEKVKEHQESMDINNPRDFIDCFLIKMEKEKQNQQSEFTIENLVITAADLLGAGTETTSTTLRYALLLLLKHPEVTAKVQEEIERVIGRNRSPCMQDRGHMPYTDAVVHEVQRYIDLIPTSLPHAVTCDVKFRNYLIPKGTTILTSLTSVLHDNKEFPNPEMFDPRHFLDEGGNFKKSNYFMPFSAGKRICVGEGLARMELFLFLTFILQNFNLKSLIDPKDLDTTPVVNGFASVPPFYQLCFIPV
T4 sequence (P10635 whole entry): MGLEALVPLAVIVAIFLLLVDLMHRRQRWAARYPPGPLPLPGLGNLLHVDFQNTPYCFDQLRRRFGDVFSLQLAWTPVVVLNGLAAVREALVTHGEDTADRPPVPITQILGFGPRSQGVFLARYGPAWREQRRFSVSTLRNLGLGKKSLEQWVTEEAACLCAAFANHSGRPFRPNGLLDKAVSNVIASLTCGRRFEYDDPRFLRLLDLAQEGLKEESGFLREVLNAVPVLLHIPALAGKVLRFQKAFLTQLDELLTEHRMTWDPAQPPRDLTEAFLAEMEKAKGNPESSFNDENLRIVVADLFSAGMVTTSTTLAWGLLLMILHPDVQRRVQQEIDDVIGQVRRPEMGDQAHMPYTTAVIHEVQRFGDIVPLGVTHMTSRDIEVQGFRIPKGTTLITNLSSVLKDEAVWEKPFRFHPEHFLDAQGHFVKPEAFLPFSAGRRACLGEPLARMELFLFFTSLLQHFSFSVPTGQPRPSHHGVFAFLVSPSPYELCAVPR
T6 sequence (P08684 whole entry): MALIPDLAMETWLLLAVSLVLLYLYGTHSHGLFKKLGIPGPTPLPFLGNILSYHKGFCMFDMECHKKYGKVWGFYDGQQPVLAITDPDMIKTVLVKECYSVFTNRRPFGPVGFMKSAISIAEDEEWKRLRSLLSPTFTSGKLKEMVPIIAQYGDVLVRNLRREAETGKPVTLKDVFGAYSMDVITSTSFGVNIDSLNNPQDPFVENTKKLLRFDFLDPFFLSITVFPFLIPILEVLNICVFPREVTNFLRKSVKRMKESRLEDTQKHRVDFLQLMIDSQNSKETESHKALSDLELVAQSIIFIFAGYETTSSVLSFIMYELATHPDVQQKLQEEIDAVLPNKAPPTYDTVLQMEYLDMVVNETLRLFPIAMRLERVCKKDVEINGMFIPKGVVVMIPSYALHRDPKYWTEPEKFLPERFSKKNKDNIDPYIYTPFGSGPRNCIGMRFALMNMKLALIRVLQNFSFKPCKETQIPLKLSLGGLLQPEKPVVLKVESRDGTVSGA
T3 sequence (P08684 whole entry): as above
T5 sequence (P11712 whole entry): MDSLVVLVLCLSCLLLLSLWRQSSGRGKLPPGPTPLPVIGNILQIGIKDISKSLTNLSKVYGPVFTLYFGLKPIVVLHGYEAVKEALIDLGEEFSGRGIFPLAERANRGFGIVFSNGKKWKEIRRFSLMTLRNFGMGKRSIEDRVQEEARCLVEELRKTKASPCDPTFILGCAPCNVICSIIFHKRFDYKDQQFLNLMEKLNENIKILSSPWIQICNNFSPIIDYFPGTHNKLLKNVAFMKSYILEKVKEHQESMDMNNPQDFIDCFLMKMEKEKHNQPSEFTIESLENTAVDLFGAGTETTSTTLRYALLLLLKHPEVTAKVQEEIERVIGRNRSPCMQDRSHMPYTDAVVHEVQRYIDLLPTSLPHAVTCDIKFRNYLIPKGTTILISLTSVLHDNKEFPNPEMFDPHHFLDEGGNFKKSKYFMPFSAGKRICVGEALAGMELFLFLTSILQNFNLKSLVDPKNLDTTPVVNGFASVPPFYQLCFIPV
Cytochrome P450 2C19, sequence (P33261 whole entry): as the sequence (P33261 whole entry) above
Cytochrome P450 2D6, sequence (P10635 whole entry): as the sequence (P10635 whole entry) above
Hepatocyte growth factor receptor, sequence (P08581 whole entry): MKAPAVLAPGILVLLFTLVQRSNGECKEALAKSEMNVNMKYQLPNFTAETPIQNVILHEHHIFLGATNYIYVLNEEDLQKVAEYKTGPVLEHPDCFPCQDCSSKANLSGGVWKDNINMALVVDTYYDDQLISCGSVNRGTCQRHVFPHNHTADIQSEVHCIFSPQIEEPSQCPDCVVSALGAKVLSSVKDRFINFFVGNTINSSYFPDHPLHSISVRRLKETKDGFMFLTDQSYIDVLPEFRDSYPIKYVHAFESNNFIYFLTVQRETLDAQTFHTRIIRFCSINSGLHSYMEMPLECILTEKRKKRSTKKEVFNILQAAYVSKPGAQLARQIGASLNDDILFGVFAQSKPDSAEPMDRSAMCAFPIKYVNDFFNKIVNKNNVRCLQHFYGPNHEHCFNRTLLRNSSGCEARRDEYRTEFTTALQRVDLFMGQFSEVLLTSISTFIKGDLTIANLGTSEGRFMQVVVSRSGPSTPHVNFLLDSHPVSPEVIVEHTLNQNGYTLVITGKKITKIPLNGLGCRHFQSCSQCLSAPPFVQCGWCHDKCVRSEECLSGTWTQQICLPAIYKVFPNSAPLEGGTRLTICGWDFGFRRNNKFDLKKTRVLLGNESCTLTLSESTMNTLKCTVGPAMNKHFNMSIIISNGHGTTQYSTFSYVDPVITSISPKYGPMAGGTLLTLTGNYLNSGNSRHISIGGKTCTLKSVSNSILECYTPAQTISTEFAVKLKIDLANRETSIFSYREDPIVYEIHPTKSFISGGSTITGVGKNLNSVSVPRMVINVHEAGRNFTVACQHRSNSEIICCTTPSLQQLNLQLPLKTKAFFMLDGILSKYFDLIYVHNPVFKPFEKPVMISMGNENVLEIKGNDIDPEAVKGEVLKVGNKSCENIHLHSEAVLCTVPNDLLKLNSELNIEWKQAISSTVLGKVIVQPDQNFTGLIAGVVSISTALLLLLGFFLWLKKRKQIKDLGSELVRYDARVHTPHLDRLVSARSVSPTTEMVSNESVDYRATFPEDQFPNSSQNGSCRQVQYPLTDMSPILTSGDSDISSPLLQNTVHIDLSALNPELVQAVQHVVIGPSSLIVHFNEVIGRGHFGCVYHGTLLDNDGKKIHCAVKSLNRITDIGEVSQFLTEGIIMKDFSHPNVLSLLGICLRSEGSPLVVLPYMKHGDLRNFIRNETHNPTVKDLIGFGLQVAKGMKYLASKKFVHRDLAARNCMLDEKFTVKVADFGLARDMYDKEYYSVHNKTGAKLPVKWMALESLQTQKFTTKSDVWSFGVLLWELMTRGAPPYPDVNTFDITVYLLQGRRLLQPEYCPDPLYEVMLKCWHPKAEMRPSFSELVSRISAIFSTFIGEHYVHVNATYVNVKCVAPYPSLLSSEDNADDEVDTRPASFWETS
Cytochrome P450 2C9, sequence (P11712 whole entry): as the sequence (P11712 whole entry) above

remaining at 0.5 h, 1 µM [1]	microsomal CLint at 1 µM [2]	microsomal CLint at 1 µM [5]	microsomal CLint at 1 µM [7]	remaining at 0.5 h, 1 µM [8]	IC50 (SNU-5; Homo sapiens, SNU-5, 72 h)	IC50 (NCI-H1993; Homo sapiens, NCI-H1993, 72 h)	remaining at 0.5 h, 1 µM [11]	Structure (SMILES)	other results
65%	5 µL/min/mg	11 µL/min/mg	34 µL/min/mg	101%	1.7 nM	0.9 nM	103%	CC(c1cc2cc(-c3cnn(C)c3)cnc2cc1F)n1nnc2ncc(-c3cnn(C)c3)nc21 (configuration not stated)	inhibition at 20 min, 10 µM (CYP2C19 [3]): < 50%; inhibition at 20 min, 10 µM (CYP1A2 [4]): < 50%; TDI (Cytochrome P450 3A4 [6]): Active; inhibition at 20 min, 10 µM (CYP2D6 [9]): < 50%; inhibition at 20 min, 10 µM (CYP2C9 [10]): < 50%; inhibition at 20 min, 10 µM (CYP3A4 [12]): < 50%
79%	12 µL/min/mg	42 µL/min/mg	22 µL/min/mg	–	0.5 nM	–	115%	CC(c1ccc2ncc(-c3cnn(C)c3)cc2c1)n1nnc2ncc(-c3cnn(C)c3)nc21 (configuration not stated)	Drug recovery (Liver): 123%
99%	9 µL/min/mg	106 µL/min/mg	26 µL/min/mg	101%	1.2 nM	0.2 nM	98%	CC(c1c(F)cc2ncc(-c3cnn(C)c3)cc2c1F)n1nnc2ncc(-c3ccncc3)nc21 (configuration not stated)	inhibition (INH) (Cytochrome P450 2C19): Active; inhibition at 10 µM (CYP3A4 [13]): < 50%; inhibition (INH) (Cytochrome P450 2D6): Active; inhibition (INH) (Cytochrome P450 2C9): Active; inhibition at 10 µM (CYP1A2 [14]): < 50%; inhibition at 10 µM (CYP2C9 [15]): < 50%; inhibition at 10 µM (CYP2C19 [16]): < 50%; inhibition at 10 µM (CYP2D6 [17]): < 50%; inhibition (INH) (Cytochrome P450 3A4 [18]): Active
–	–	–	–	–	–	–	–	CC(c1cc2cc(-c3cnn(C)c3)cnc2cc1F)n1nnc2ncc(-c3cnn(CCO)c3)nc21 (single isomer, unassigned; enantiomer 1)	IC50 [19]: 0.68 nM; F (Rattus norvegicus): 8.6%; IC50 (SNU-5; snu-5): 0.8 nM; IC50 (NCI-H1993; nci-h1993): 0.7 nM
